Experimental data published in ChEMBL document CHEMBL1134465, “Synthesis and evaluation of pteroic acid-conjugated nitroheterocyclic phosphoramidates as folate receptor-targeted alkylating agents” (J Med Chem, 2001).

Legend:
[1] = In vitro growth inhibition of human ovarian carcinoma cell line, IGROV with over expressed folate receptors; format: functional
How it was run: (§1)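 Cells were seeded and grown 24 h at 37 °C in McCoy's 5A medium with 10% heat-inactivated FBS, penicillin 100 U/mL and streptomycin 100 μg/mL. Drug from DMSO stock was added in the same medium, with final DMSO <1%. Five serial 10-fold dilutions were tested, top final concentration 100 μg/mL.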

UMUC3 = assay: In vitro growth inhibition of human tumor cell line, UMUC3; format: functional, cell-based; how it was run: as §1
[2] = In vitro growth inhibition of human breast adrenocarcinoma cell line, MDA-231 with over-expressed folate receptors; format: functional; settings: MDA-MB-231; how it was run: as §1
A549 [3] = assay: In vitro growth inhibition of human lung carcinoma cell line, A549 with low levels of folate receptors; format: functional, cell-based; how it was run: as §1
[4] = In vitro growth inhibition of human breast adrenocarcinoma cell line, MDA-231 with over-expressed folate receptors in folate deficient medium; format: functional; settings: MDA-MB-231
How it was run: (§2)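 Cells were incubated with drug for 72 h in folate-deficient medium. Drug from DMSO stock was added with final DMSO <1%. Five serial 10-fold dilutions were tested, top final concentration 100 μg/mL. Viable cells were estimated by MTT and IC50 was derived.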

HT-29 = assay: In vitro growth inhibition of human tumor cell line, HT-29; format: functional, cell-based; how it was run: as §1
A498 [5] = assay: In vitro growth inhibition of human kidney carcinoma cell line, A498 with low levels of folate receptors; format: functional, cell-based; how it was run: as §1
A498 [6] = assay: In vitro growth inhibition of human kidney carcinoma cell line, A498 with low levels of folate receptors in folate deficient medium; format: functional, cell-based; how it was run: as §2
MIA PaCa-2 = assay: In vitro growth inhibition of human tumor cell line, PACA2; format: functional, cell-based; how it was run: as §1
[7] = In vitro growth inhibition of human ovarian carcinoma cell line, IGROV with over expressed folate receptors in folate deficient medium; format: functional; how it was run: as §2
A549 [8] = assay: In vitro growth inhibition of human lung carcinoma cell line, A549 with low levels of folate receptors in folate deficient medium; format: functional, cell-based; how it was run: as §2
PC-3 = assay: In vitro growth inhibition of human tumor cell line, PC3; format: functional, cell-based; how it was run: as §1
[9] = In vitro growth inhibition of human breast adrenocarcinoma cell line, MDA-231 with over expressed folate receptors; format: functional; settings: MDA-MB-231; how it was run: as §1

| Compound | IC50 [1] [µM] | IC50 (UMUC3) [µM] | IC50 [2] [µM] | IC50 (A549 [3]) [µM] | IC50 [4] [µM] | IC50 (HT-29) [µM] | IC50 (A498 [5]) [µM] | IC50 (A498 [6]) [µM] | IC50 (MIA PaCa-2) [µM] | IC50 [7] [µM] | IC50 (A549 [8]) [µM] | IC50 (PC-3) [µM] | IC50 [9] [µM] |
| --- | --- | --- | --- | --- | --- | --- | --- | --- | --- | --- | --- | --- | --- |
| Nc1nc(O)c2nc(CNc3ccc(C(=O)NC(CCCCNP(=O)(OCc4ccc([N+](=O)[O-])o4)N(CCBr)CCBr)C(=O)O)cc3)cnc2n1 (stereo unspecified) | 0.83 | 5.2 | 8 | 11 | 3.6 | 0.3 | 11 | 19 | 16 | 0.57 | 23 | 11 |  |
| NC(CCCCNP(=O)(OCc1ccc([N+](=O)[O-])o1)N(CCCl)CCCl)C(=O)O (stereo unspecified) |  | 0.62 |  | 41 |  | 20 | 26 |  | 2.4 |  |  | 21 | 16 |
| CCCNP(=O)(OCc1ccc([N+](=O)[O-])o1)N(CCCl)CCCl (stereo unspecified) |  | 0.72 |  | 1.9 |  | 17 | 1.4 |  | 0.45 |  |  | 2.3 | 1.9 |
